Data as given in ChEMBL document CHEMBL4382237, “Design, Synthesis, and Biological Evaluation of 2-Nitroimidazopyrazin-one/-es with Antitubercular and Antiparasitic Activity” (J Med Chem, 2018).
Converted amounts (≈) assume the structure as drawn.

Assays:
[1] = test system: Klebsiella pneumoniae; assay: Antibacterial activity against Klebsiella pneumoniae 700603 by broth microdilution assay; format: functional
Method in brief: (§1)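 Broth microdilution run essentially per an earlier report. MIC taken as the lowest concentration with no visible growth. Replicates typically agreed within one 2-fold dilution. The median MIC is reported, with a range where the median fell between two tested concentrations.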

[2] = test system: Acinetobacter baumannii; assay: Antibacterial activity against Acinetobacter baumannii ATCC 19606 by broth microdilution assay; format: functional; settings: ATCC 19606 = CIP 70.34 = JCM 6841; method in brief: as §1
[3] = test system: Pseudomonas aeruginosa; assay: Antibacterial activity against Pseudomonas aeruginosa ATCC 27853 by broth microdilution assay; format: functional; method in brief: as §1
[4] = test system: Escherichia coli; assay: Antibacterial activity against Escherichia coli ATCC 25922 by broth microdilution assay; format: functional; method in brief: as §1
[5] = test system: Staphylococcus aureus; assay: Antibacterial activity against methicillin-resistant Staphylococcus aureus ATCC […] by broth microdilution assay; format: functional
[6] = test system: Cryptococcus neoformans; assay: Antifungal activity against Cryptococcus neoformans H99 ATCC […] broth microdilution assay; format: functional; settings: var. grubii H99 ATCC 208821; method in brief: as §1
[7] = test system: Candida albicans; assay: Antifungal activity against Candida albicans ATCC 90028 by broth microdilution assay; format: functional; method in brief: as §1
[8] = test system: Mycobacterium tuberculosis; assay: Antibacterial activity against non-replicating Mycobacterium tuberculosis H37Rv after 5 days under hypoxic condition by resazurin dye-based fluorescence assay; format: functional; settings: 120 h
Method in brief: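 Same H37Rv inoculum (OD600 0.001, ~2 x 10^4 CFU/mL) in 7H9S with serially diluted compound. Plates held 5 days at 0.1% oxygen, then resazurin plus Tween-80 added.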

[9] = test system: Clostridioides difficile; assay: Antibacterial activity against Clostridium difficile 630 ATCC BAA-1382 by broth microdilution assay; format: functional; method in brief: as §1
[10] = test system: Giardia intestinalis; assay: Antiparasitic activity against Giardia lamblia WB trophozoites after 24 to 48 hrs by CellTiter-Glo luminescent cell viability assay; settings: Giardia duodenalis
[11] = test system: Entamoeba histolytica; assay: Antiparasitic activity against Entamoeba histolytica HM-1:IMSS trophozoites after 24 to 48 hrs by CellTiter-Glo luminescent cell viability assay; format: functional, organism-based
Method in brief: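 Axenic trophozoites were kept in TYI-S-33 with penicillin (100 U/mL) and streptomycin (100 µg/mL) and harvested in log phase. 5000 parasites per well were exposed to a final 8-point two-fold series of 0.39–50 µM, from 10 mM DMSO stocks. Plates were incubated 24–48 h at 37 °C under anaerobic conditions. ATP luminescence viability was read in triplicate. Percent inhibition is given at the highest concentration tested.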

[12] = test system: Mycobacterium tuberculosis; assay: Antibacterial activity against Mycobacterium tuberculosis H37Rv after 5 days under normoxic condition by resazurin dye-based fluorescence assay; format: functional, organism-based
Method in brief: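 H37Rv grown in 7H9/ADC/glycerol/Tyloxapol to mid-exponential phase, diluted to OD600 0.001 (~2 x 10^4 CFU/mL) in 7H9S with serially diluted compound. Incubated 5 days at 37 °C, then resazurin and Tween-80 added. Fluorescence (ex 530/em 590 nm) read after 24 h, normalised to no-drug and no-bacteria wells.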

[13] = test system: Trypanosoma brucei brucei; assay: Antiparasitic activity against bloodstream form of Trypanosoma brucei brucei strain 427 after 48 hrs by resazurin dye-based assay; format: functional, organism-based; settings: strain 427, 48 h
[14] = test system: HEK293; assay: Cytotoxicity against HEK293 cells after 24 hrs by resazurin dye-based fluorescence assay; format: cell-based; settings: human, hek293, 24 h
Method in brief: (§2)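 HEK293 (3000/well) and HepG2 (5000/well) were grown 24 h in DMEM with 10% FBS at 37 °C, 5% CO2. Cells were then exposed 24 h to a dilution series up to 100 µM (0.5% DMSO). 5 µM resazurin was added for 2 h, read at ex 560/em 590. 1% Triton X-100 served as lysis control. CC50 was derived from the curves.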

[15] = test system: HepG2; assay: Cytotoxicity against human HepG2 cells after 24 hrs by resazurin dye-based fluorescence assay; format: cell-based; settings: hepg2, 24 h; method in brief: as §2

| Compound | MIC [8] [µg/mL] | MIC [9] [µg/mL] | IC50 [10] [µM] | IC50 ([11]; read-out: IC50) [µM] | IC50 ([10]; read-out: pIC50 (converted)) [µM] | IC50 ([11]; read-out: pIC50 (converted)) [µM] | IC50 ([13]; read-out: IC50) [µM] | IC50 ([13]; read-out: pIC50 (converted)) [µM] | further results |
| --- | --- | --- | --- | --- | --- | --- | --- | --- | --- |
| CC(=O)OCCn1ccn2cc([N+](=O)[O-])nc2c1=O | – | – | – | – | – | – | – | – | MIC [1]: > 32 µg/mL; MIC [2]: > 32 µg/mL; MIC [3]: > 32 µg/mL; MIC [4]: > 32 µg/mL; MIC [5]: > 32 µg/mL; MIC [6]: > 32 µg/mL; MIC [7]: > 32 µg/mL |
| O=C(NCc1cccc(OC(F)(F)F)c1)c1ncc([N+](=O)[O-])[nH]1 | > 32 | 4 to 16 (≈ 12.1 to 48.5 µM) | 0.2 to 0.5 | 2.2 to 4.5 | – | – | – | – | – |
| Cc1nc(OCc2ccccc2OC(F)(F)F)c2nc([N+](=O)[O-])cn2c1C | > 32 | – | > 50 | > 50 | > 50.1 | > 50.1 | 1.9 | 2 | MIC [12]: >32 µg/mL |
| Cc1nc(OCc2cccc(OC(F)(F)F)c2)c2nc([N+](=O)[O-])cn2c1C | > 32 | – | 3.9 | 27 | 3.98 | 25.1 | 1.4 | 1.26 | MIC [12]: >32 µg/mL |
| CC(=O)OCCOc1nc(-c2ccccc2)cn2cc([N+](=O)[O-])nc12 | > 32 | – | 1.9 | > 50 | 2 | > 50.1 | 1.5 | 1.58 | – |
| Cc1cn2cc([N+](=O)[O-])nc2c(=O)n1CCO | > 32 | – | > 50 | > 50 | > 50.1 | > 50.1 | 4.6 | 5.01 | – |
| O=c1c2nc([N+](=O)[O-])cn2cc(-c2ccccc2)n1CCO | > 32 | – | 38 | > 50 | 39.8 | > 50.1 | – | – | CC50 [14]: > 75 µM; CC50 [15]: > 75 µM |
| CN(C)C(=O)c1nc([N+](=O)[O-])cn1Cc1ccc(OC(F)(F)F)cc1 | > 32 | 16 to 64 (≈ 44.7 to 179 µM) | 2.7 to 7.5 | 10 to 45 | – | – | – | – | – |
| O=[N+]([O-])c1cn2cc(-c3ccccc3)nc(OCCO)c2n1 | > 32 | – | 5.2 | > 50 | 5.01 | > 50.1 | 1.1 | 1 | – |
| NC(=O)c1nc([N+](=O)[O-])cn1Cc1ccc(F)cc1 | > 32 | > 64 | 4.1 to 50 | > 25 | – | – | – | – | – |
| Cc1cn2cc([N+](=O)[O-])nc2c(=O)n1Cc1cccc(OC(F)(F)F)c1 | > 32 | – | 2.8 | 16 | 2.51 | 15.8 | 1.1 | 1.26 | MIC [12]: >32 µg/mL |
| O=c1c2nc([N+](=O)[O-])cn2ccn1Cc1ccccc1 | – | > 64 | – | – | – | – | – | – | – |
| O=c1c2nc([N+](=O)[O-])cn2ccn1CCN1CCOCC1 | > 32 | – | – | – | – | – | – | – | MIC [1]: > 32 µg/mL; MIC [2]: > 32 µg/mL; MIC [12]: >32 µg/mL; CC50 [14]: > 100 µM; MIC [3]: > 32 µg/mL; MIC [4]: > 32 µg/mL; CC50 [15]: > 100 µM; MIC [5]: > 32 µg/mL; MIC [6]: > 32 µg/mL; MIC [7]: > 32 µg/mL |
| Cc1ccc(Cn2c(C)cn3cc([N+](=O)[O-])nc3c2=O)cc1 | > 32 | – | 4.4 | 10 | 3.98 | 10 | 0.56 | 0.501 | MIC [12]: >32 µg/mL |
| O=C(NCc1ccc(F)cc1)c1ncc([N+](=O)[O-])[nH]1 | > 32 | 4 to 16 (≈ 15.1 to 60.6 µM) | 0.2 to 0.5 | 2.2 to 4.5 | – | – | – | – | – |
| Cc1ccc(Cn2cc([N+](=O)[O-])nc2C(N)=O)cc1 | > 32 | > 64 | 4.1 to 50 | > 25 | – | – | – | – | – |
| Cc1ncc([N+](=O)[O-])n1CCO [METRONIDAZOLE] | > 32 | 0.5 (≈ 2.92 µM) | 7.2 | 4.3 | 7.94 | 3.98 | > 40 | > 39.8 | – |
| O=C(NCc1ccccc1)c1nc([N+](=O)[O-])c[nH]1 | > 32 | 4 to 16 (≈ 16.2 to […] µM) | 0.2 to 0.5 | 2.2 to 4.5 | – | – | – | – | – |
